T cruzi intra – inhibitors of intracellular Trypanosoma cruzi, primary screen, cell-based, plate reader, single point, set 2 | intracellular Trypanosoma cruzi in host cells | activity score (inhibition), % at 5.01 µM | 4.9% of 22,000 active; in the data active = activity score above about 55%; inconclusive = no clear call, values can overlap the other calls;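 note: parasites and compound incubated about four days before reading; 0% = median of neutral control wells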
INS-1E rescue – protection of INS-1E cells from cytokine death, primary screen, ATP luminescence, single point; INS-1E cytokine-induced death, 48 h; normalised: neutral wells 0, positive control 100; 0.1% of 20,000 active; protection from cytokine-induced ATP loss, % at 10 µM;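 active = mean replicate protection from cytokine-induced ATP loss at least 50% and at least 75% of replicates each reaching 50%; inconclusive = meets only one of the two criteria, mean or replicate share; inactive = fails both the mean and replicate share criteria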
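Assay system: INS-1E rat cells / Quantity: 8000 cells per well / Medium: RPMI without phenol red, 5% FBS / Probe or stimulus: three-cytokine cocktail (IFN-γ, TNF-α, IL-1β) / Dosing: one compound concentration, pin transfer / Timing: 48 h co-treatment, 10 min post-lysis read / Technique: CellTiter-Glo luminescence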
YB-1 expression – inhibitors of YB-1 gene expression, primary screen, cell-based, fluorescence; U2OS, qRT-PCR YB-1 vs CDIP delta delta Cp, 16 h; hits give high values; zero = DMSO, each unit about twofold; delta delta Cp (YB-1 minus CDIP) (test concentration not listed); 0.37% of 30,000 active; AID 434959, 2010;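 active = delta delta Cp rounded down to an integer at or above 3, about 3 SD of DMSO wells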;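 note: higher means less YB-1 transcript or more CDIP transcript relative to DMSO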
Numbers without * were called inactive; ? = inconclusive; . = not tested or not shown. The sample as a whole holds a higher share of hits than the screen did.

SMILES | T cruzi intra | INS-1E rescue | YB-1 expression
Cc1nnc(Nc2cccc(Cl)c2C)s1 | . | . | 0.0017
O=C(N/N=C/c1ccccc1O)c1ccccc1O | 32 | -135 | 0.29
O=C(CSc1nc2ccccc2s1)OCN1C(=O)c2ccccc2C1=O | . | . | -0.018
Cc1csc(NC(=O)CSc2nc(C34CC5CC(CC(C5)C3)C4)ccc2C#N)n1 | . | . | 0.7
C[C@@H]1CCCCO[C@@H](CN(C)C(=O)C2CCCCC2)[C@@H](C)CN([C@H](C)CO)C(=O)c2cc(NC(=O)Nc3ccc(C(F)(F)F)cc3)ccc2O1 | 77* | -25 | 0.0015
C[C@@H]1CN([C@H](C)CO)C(=O)c2cccc(NC(=O)c3nc4ccccc4s3)c2O[C@H]1CN(C)Cc1ccc(Cl)c(Cl)c1 | 51 | -60 | 0.18
C[C@H](CO)N1C[C@H](C)[C@H](CN(C)Cc2ccc(Oc3ccccc3)cc2)Oc2ccc(NC(=O)Nc3ccc(F)cc3)cc2CC1=O | 62* | -52 | 0.31
CCOC(=O)c1cnc2c(cnn2CC)c1NN=C(C)C | . | . | 4.9*
C[C@H](CO)N1C[C@H](C)[C@H](CN(C)Cc2ccc(Cl)c(Cl)c2)Oc2c(NC(=O)c3cnccn3)cccc2C1=O | 43 | -23 | -0.25
C[C@@H]1CN([C@H](C)CO)C(=O)Cc2cc(NS(=O)(=O)c3ccc(F)cc3)ccc2O[C@@H]1CN(C)Cc1ccc(C(F)(F)F)cc1 | 60* | -48 | 0.34
C[C@@H]1CCCCO[C@@H](CN(C)C(=O)Nc2ccccc2)[C@@H](C)CN([C@H](C)CO)C(=O)c2cc(NS(=O)(=O)c3ccccc3)ccc2O1 | 3 | 8 | -0.96
C[C@@H]1CN([C@H](C)CO)C(=O)CCCn2nncc2CO[C@@H]1CN(C)Cc1ccc(-c2ccccc2)cc1 | 60* | . | -0.32
CNC(=O)NC(=O)CSc1nnc(Cc2ccccc2)n1-c1ccc(Cl)cc1 | . | . | -0.034
Cc1ccc(S(=O)(=O)Nc2cccc3c2O[C@@H](CN(C)Cc2ccc(C(=O)Nc4ccccc4N)cc2)[C@@H](C)CN([C@H](C)CO)C3=O)cc1 | 57* | 5 | -0.1
C[C@@H]1CCCCO[C@H](CN(C)S(=O)(=O)c2ccccc2)[C@@H](C)CN([C@H](C)CO)C(=O)c2cc(NC(=O)c3ccccc3)ccc2O1 | 9 | 4 | 0.13
O=C(N/N=C/c1cc(O)ccc1O)c1ccccc1O | 18 | -126 | 0.23
COc1ccc(C=Nc2ccc(Br)cc2)cc1 | . | . | 0.19
C[C@@H]1CCCCO[C@@H](CN(C)Cc2ccccc2)[C@@H](C)CN([C@H](C)CO)C(=O)c2cc(NC(=O)Nc3cccc4ccccc34)ccc2O1 | 57* | 1 | 0.053
C[C@@H]1CN([C@H](C)CO)C(=O)Cc2cc(NC(=O)CCC(F)(F)F)ccc2O[C@@H]1CN(C)Cc1ccc(Oc2ccccc2)cc1 | 63* | -72 | -0.17
CCCC(O)C#Cc1cnc2c(c1)C(=O)N([C@H](C)CO)C[C@H](C)[C@H](CN(C)S(=O)(=O)c1cccc(OC)c1)O2 (stereo partly specified) | 14 | . | 0.12
C[C@@H]1CN([C@H](C)CO)C(=O)Cc2cc(NS(=O)(=O)c3ccc(Cl)cc3)ccc2O[C@H]1CN(C)Cc1ccc(C(F)(F)F)cc1 | 64* | -12 | -0.09
C[C@@H]1CCCCO[C@H](CN(C)Cc2ccccc2)[C@@H](C)CN([C@H](C)CO)C(=O)c2cc(NC(=O)Nc3ccc4c(c3)OCO4)ccc2O1 | 41 | -12 | 0.028
C[C@@H]1CN([C@H](C)CO)C(=O)Cc2cc(NS(=O)(=O)c3ccccc3)ccc2O[C@@H]1CN(C)S(=O)(=O)c1ccccc1 | 53 | 5 | -0.11
C=C(CC[C@@H](C)[C@H]1CCC2(C)C3=C(C[C@H](O)[C@]12C)[C@@]1(C)CC[C@@H](OC(=O)CC(=O)O)C(C)(C)C1CC3)[C@@H](C)C(=O)O (stereo partly specified) | . | . | -0.009
C[C@H](CO)N1C[C@H](C)[C@@H](CN(C)Cc2ccc(C(=O)Nc3ccccc3N)cc2)Oc2c(NC(=O)c3nc4ccccc4s3)cccc2C1=O | 71* | 2 | 0.23
SMILES | T cruzi intra | INS-1E rescue | YB-1 expression
CC(C)c1nc(/N=C/N(C)C)nc(=O)n1C | . | . | -0.35
Cc1noc(C)c1NC(=O)N(C)C[C@H]1Oc2ccc(NC(=O)Cn3cnnn3)cc2C(=O)N([C@@H](C)CO)C[C@@H]1C | -27 | -2 | 3.9*
C=CCc1c(C)[nH]c(=S)[nH]c1=O | . | . | -0.64
C[C@H](CO)N1C[C@H](C)[C@@H](CN(C)Cc2ccc3c(c2)OCO3)Oc2ccc(NC(=O)CCCCCC(=O)Nc3ccccc3N)cc2C1=O | -16 | 8 | 0.069
Cc1ccc(S(=O)(=O)Nc2ccc3c(c2)CC(=O)N([C@H](C)CO)C[C@@H](C)[C@H](CN(C)Cc2ccc4c(c2)OCO4)O3)cc1 | 61* | 0 | 0.052
C[C@@H]1CN([C@H](C)CO)C(=O)Cc2cc(NS(=O)(=O)c3ccc(Cl)cc3)ccc2O[C@@H]1CN(C)Cc1ccc(C(F)(F)F)cc1 | 54 | -19 | -0.038
C[C@@H]1CN([C@H](C)CO)C(=O)c2cccc(NC(=O)c3ccncc3)c2O[C@@H]1CN(C)C(=O)Nc1ccc(F)cc1 | -30 | 11 | 0.093
O=C(CCCCCCC(=O)N/N=C\c1cccc(Br)c1)NO | -21 | 68* | -0.25
C[C@H]1CN([C@@H](C)CO)C(=O)Cc2cc(NC(=O)Cc3ccccc3)ccc2O[C@H]1CN(C)Cc1ccc(-c2ccccc2)cc1 | 47 | -15 | -0.15
C[C@H]1CN([C@@H](C)CO)C(=O)c2cccc(NC(=O)c3ccncc3)c2O[C@H]1CN(C)Cc1ccc(C(F)(F)F)cc1 | 84* | 2 | 0.36
C[C@H]1CN([C@@H](C)CO)C(=O)Cc2cc(NS(=O)(=O)c3ccc(Cl)cc3)ccc2O[C@@H]1CN(C)Cc1ccc(-c2ccccc2)cc1 | 61* | 3 | 0.14
CCCN(CCC)C(=O)c1cnn(-c2ccccc2)c1NC(=O)c1ccccc1 | . | . | -1.9
CC1=C(C(=O)OCc2ccccc2)C(c2ccoc2)C(C#N)=C(N)S1 (stereo unspecified) | . | . | -0.14
C[C@@H]1CN([C@H](C)CO)C(=O)Cc2cc(NC(=O)Cc3cn(C)c4ccccc34)ccc2O[C@@H]1CN(C)CC1CCCCC1 | 21 | 1 | -0.23
COc1cccc(S(=O)(=O)N(C)C[C@@H]2Oc3ncc(C#Cc4ccc(OC)c(OC)c4)cc3C(=O)N([C@H](C)CO)C[C@@H]2C)c1 | 35 | -10 | -0.29
O=S(=O)(N[C@@H]1CCN(Cc2ccc(OCCO)cc2)C1)c1cccc2cccnc12 | . | . | 0.17
CC(C)(C)c1ccc(C(=O)Nc2ccc(NC(=O)c3ccccc3F)cc2)cc1 | . | . | -0.039
